Data set [1] can be described thus: AUC in mouse at 10 mg/kg, po. The format is ADME, organism-based. To be noted: in vivo.
Data set [2] can be described thus: Clearance in mouse at 1 mg/kg, iv. The data set is classed as ADME, organism-based. Particulars: in vivo.
The nature of data set [3]: Elimination half life in mouse at 1 mg/kg, iv. The format is ADME, organism-based. To be noted: in vivo, read-out: beta t1/2 (converted).
Data set [4] is described as follows: Absolute bioavailability in mouse at 1 mg/kg, iv 10 mg/kg, po. Particulars: in vivo. The data set is classed as ADME, organism-based.
Data set [5] deals with Mus musculus. Description: Anticolitis activity in DSS-induced acute colitis C57BL/6 mouse model assessed as reduction in disease activity index at 50 mg/kg, sc bid for 10 days. The data set is classed as functional. Further details: scale not given: the % may be the effect or the level left.
The next data set deals with Liver microsome. Nature of the data set: Metabolic stability of compound in human liver microsomes assessed as remaining compound at 37 deg C. The data set is classed as ADME. A digest of the protocol:
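Test compound incubated with human liver microsomes at 37 °C. Loss of parent compound was followed over a 30 min period, and the percentage remaining is reported as the mean of 3 replicates.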

Data set [6] is described as follows: Solubility of compound at pH 7.4 buffer. The data set is classed as physicochemical. An outline of the steps: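 Solubility was measured at pH 7.4. Each value is the mean of three replicates.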
A short description of data set [7]: Metabolic stability of compound in mouse liver microsomes assessed as remaining compound at 37 deg C. The data set is classed as ADME.
Data set [8] deals with Mus musculus. Nature of the data set: Anticolitis activity in DSS-induced chronic colitis C57BL/6 mouse model assessed as reduction in disease activity index at 30 mg/kg, po bid for 30 days. The format is functional, organism-based.
The subject of data set [9] is Mus musculus. Nature of the data set: Anticolitis activity in DSS-induced acute colitis C57BL/6 mouse model assessed as reduction in disease activity index at 3 mg/kg, po bid for 10 days. Particulars: C57BL/6, po, 240 h. The data set is classed as functional.
In data set [10] the test system is Mus musculus. Nature of the data set: Anticolitis activity in DSS-induced acute colitis C57BL/6 mouse model assessed as reduction in disease activity index at 30 mg/kg, po bid for 10 days. Particulars: C57BL/6, po, 240 h. The data set is classed as functional.
In data set [11] the test system is Mus musculus. Nature of the data set: Anticolitis activity in DSS-induced acute colitis C57BL/6 mouse model assessed as reduction in disease activity index at 10 mg/kg, po bid for 10 days. The format is functional. To be noted: C57BL/6, po, 240 h.
The subject of data set [12] is Mus musculus. Nature of the data set: Anticolitis activity in DSS-induced acute colitis C57BL/6 mouse model assessed as reduction in disease activity index at 100 mg/kg, po bid for 10 days. The data set is classed as functional. Particulars: C57BL/6, po, 240 h.
In data set [13] the target is T1, C-C chemokine receptor type 9 (Homo sapiens, UniProt P51686).
T1 sequence (P51686 whole entry): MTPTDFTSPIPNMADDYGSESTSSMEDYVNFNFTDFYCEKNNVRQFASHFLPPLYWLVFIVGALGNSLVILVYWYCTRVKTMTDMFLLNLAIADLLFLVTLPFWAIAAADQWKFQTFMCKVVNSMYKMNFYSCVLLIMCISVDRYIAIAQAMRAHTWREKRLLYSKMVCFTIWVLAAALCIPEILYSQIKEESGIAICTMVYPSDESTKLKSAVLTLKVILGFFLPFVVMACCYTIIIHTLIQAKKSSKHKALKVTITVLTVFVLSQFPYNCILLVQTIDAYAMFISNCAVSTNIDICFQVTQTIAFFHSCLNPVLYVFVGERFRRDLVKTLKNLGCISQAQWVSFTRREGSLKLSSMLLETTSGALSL
Description: Antagonist activity at CCR9 receptor in human MOLT4 cells assessed as inhibition of CCL25-induced increase in intracellular calcium level preincubated for 1 hr followed CCL25 addition by FLIPR assay. The data set is classed as functional, cell-based, MOLT-4.

The test system of data set [14] is Mus musculus. Description: Anticolitis activity in DSS-induced acute colitis C57BL/6 mouse model assessed as reduction in disease activity index at 30 mg/kg, sc bid for 10 days. The data set is classed as functional. To be noted: C57BL/6, sc, 240 h.

Structures are written as SMILES. ≈ marks a conversion by molar mass, not a printed value. Calls of active or inactive are those of the source. No cut-off for these calls is given here.

For `CC(C)(C)c1ccc(S(=O)(=O)Nc2ccc(Cl)cc2C(=O)c2cc[n+]([O-])cc2)cc1` [VERCIRNON], the AUC in data set [1] was 340 ng·h/mL. The clearance in data set [2] was 103 mL/min/kg. In addition, the half-life in data set [3] was 0.16 h. Also, the bioavailability in data set [4] was determined as 22%. Besides, the Activity in the data set with Mus musculus [5] came out at 17%. In addition, the values for the Stability (with Liver microsome; in data set [7]) were 73% and 9%, respectively. This compound also showed a solubility in [6] of 6 µM (≈ 2.67 µg/mL).

`Cc1c(N2C(=O)c3c(Cl)ccc(NS(=O)(=O)c4ccc(C(C)(C)C)cc4)c3C2=O)ccc[n+]1[O-]`: the AUC in data set [1] is 16200 ng·h/mL. Besides, in data set [2], the clearance was found to be 4.69 mL/min/kg. In the data set on Mus musculus [8], the result was Active. Moreover, in the data set on Mus musculus [9], the inhibition in vivo at 3 mg/kg came to 41%. In data set [3], the half-life was 1.28 h. In addition, the bioavailability in [4] was 48%. Further, in the data set with Mus musculus [10], the inhibition in vivo at 30 mg/kg amounted to 51%. For the same compound, the figures for the Stability (in the data set on Liver microsome; in [7]) were 71% and 76%, respectively. For the same compound, the solubility in [6] came to 114 µM (≈ 57 µg/mL). Moreover, the inhibition in vivo at 10 mg/kg in the data set with Mus musculus [11] was found to be 27%. In the data set on Mus musculus [12], the inhibition in vivo at 100 mg/kg was 86%.

In data set [1], `CC(C)(C)c1ccc(S(=O)(=O)Nc2ccc(Cl)c3c2C(=O)N(Cc2cccc[n+]2[O-])C3=O)cc1` registered an AUC of 36000 ng·h/mL. The clearance in data set [2] was found to be 2.57 mL/min/kg. Further, the result in the data set on Mus musculus [8] was Active. Moreover, the half-life in data set [3] is 1.05 h. Moreover, in data set [4], the bioavailability came out at 56%. Moreover, the inhibition in vivo at 30 mg/kg with Mus musculus [10] was determined as 33%. Moreover, the Stability came to 81% in the data set on Liver microsome and 79% in data set [7]. For the same compound, in data set [6], the concentration in solution (solubility) came to 69 µM (≈ 34.5 µg/mL). The inhibition in vivo at 10 mg/kg in the data set on Mus musculus [11] came out at 32%. In the data set with Mus musculus [12], the inhibition in vivo at 100 mg/kg is 51%.

`Cc1cccc(N2C(=O)c3c(Cl)ccc(NS(=O)(=O)c4ccc(C(C)(C)C)cc4)c3C2=O)n1` yielded an AUC in data set [1] of 67900 ng·h/mL. In data set [2], the clearance was 2.34 mL/min/kg. For the same compound, the half-life in data set [3] is 1.32 h. In [4], this compound registered a bioavailability of 95%. Further, the Stability in the data set with Liver microsome is 61%; in data set [7] it was 42%. In [6], this compound showed a solubility of 27 µM (≈ 13.1 µg/mL).

Compound `Cc1ncccc1N1C(=O)c2c(Cl)ccc(NS(=O)(=O)c3ccc(C(C)(C)C)cc3)c2C1=O` returned an AUC in data set [1] of 46800 ng·h/mL. The compound further came in with a clearance in data set [2] of 2.6 mL/min/kg. Also, the half-life in [3] is 3.26 h. The compound further registered a bioavailability in data set [4] of 73%. Further, the Stability in the data set with Liver microsome is on record as 89%; in data set [7] it was 62%. Moreover, the concentration in solution in data set [6] (solubility) came to 81 µM (≈ 39.2 µg/mL).

Consider `CC(C)(C)c1ccc(S(=O)(=O)Nc2ccc(Cl)c3c2C(=O)N(c2ccc(F)nc2)C3=O)cc1`, for which the Ki in data set [13] amounted to 19 nM.

Turning to `CC(C)(C)c1ccc(S(=O)(=O)Nc2ccc(Cl)c3c2C(=O)N(Cc2ccc[n+]([O-])c2)C3=O)cc1`, the exposure (AUC) in [1] stood at 13900 ng·h/mL. Moreover, the clearance in [2] turned out to be 3.92 mL/min/kg. Besides, the outcome in the data set on Mus musculus [8] was Active. For the same compound, the half-life in [3] is 0.62 h. Besides, in data set [4], the bioavailability turned out to be 33%. For the same compound, the inhibition in vivo at 30 mg/kg in the data set with Mus musculus [10] is 31%; in the data set on Mus musculus [14], 24%. In addition, the Stability is 15% with Liver microsome and 8% in data set [7]. The solubility in data set [6] amounted to 126 µM (≈ 63 µg/mL). In addition, in the data set on Mus musculus [11], the inhibition in vivo at 10 mg/kg was 21%. Besides, the inhibition in vivo at 100 mg/kg in the data set with Mus musculus [12] was 58%.

The compound `COc1ccncc1N1C(=O)c2c(Cl)ccc(NS(=O)(=O)c3ccc(C(C)(C)C)cc3)c2C1=O` showed an AUC in data set [1] of 35600 ng·h/mL. Further, in data set [2], the clearance stood at 6.86 mL/min/kg. Also, the half-life in data set [3] was 1.03 h. Further, in [4], the bioavailability worked out at 100%. Moreover, the Stability in the data set on Liver microsome worked out at 81%; in [7] it was 60%. In [6], this compound came in with a solubility of 10 µM (≈ 5 µg/mL).

The compound `COc1ncccc1N1C(=O)c2c(Cl)ccc(NS(=O)(=O)c3ccc(C(C)(C)C)cc3)c2C1=O` displayed an AUC in data set [1] of 24000 ng·h/mL. In data set [2], the clearance stood at 1.73 mL/min/kg. Further, the half-life in [3] was 5.37 h. Besides, the bioavailability in [4] came to 25%. Moreover, the Stability in the data set with Liver microsome is 67%; in data set [7], 64%. The concentration in solution in [6] (solubility) was 26 µM (≈ 13 µg/mL). The Ki in [13] worked out at 3 nM.

As for `CC(C)(C)c1ccc(S(=O)(=O)Nc2cccc3c2C(=O)N(Cc2cccnc2)C3=O)cc1`, the Ki in [13] worked out at 618 nM.

(Values after ChEMBL document CHEMBL3797083, “A New Series of Orally Bioavailable Chemokine Receptor 9 (CCR9) Antagonists; Possible Agents for the Treatment of Inflammatory Bowel Disease” (J Med Chem, 2016).)
